Data reported in ChEMBL document CHEMBL1123557, “N-substituted 1,2,3,4,4a,5,6,10b-octahydrobenzo[f]quinolines and 3-phenylpiperidines: effects on central dopamine and sigma receptors” (J Med Chem, 1987).
Active and inactive are the calls of the source. No cut-off for these calls is given here.

How the values were obtained:
[1] = biological target: Sigma non-opioid intracellular receptor 1 (Rattus norvegicus, UniProt Q9R0C9); test: In vitro for binding affinity against sigma receptor using [3H](+)-3-PPP as radioligand
Sigma non-opioid intracellular receptor 1, sequence (Q9R0C9 whole entry): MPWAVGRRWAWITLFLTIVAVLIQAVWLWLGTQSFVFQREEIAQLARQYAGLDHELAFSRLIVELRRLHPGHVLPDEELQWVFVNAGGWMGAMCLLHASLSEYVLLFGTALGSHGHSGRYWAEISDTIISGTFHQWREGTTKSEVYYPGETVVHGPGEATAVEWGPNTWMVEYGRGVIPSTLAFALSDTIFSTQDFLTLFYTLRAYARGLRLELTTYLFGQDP
How it was run: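 Whole rat brain membranes (male Sprague-Dawley) in 50 mM Tris-HCl pH 8.0. Nonspecific binding defined with 1 μM haloperidol. Rapid filtration onto PEI-treated glass fiber filters, scintillation counting. IC50 from iterative curve fitting.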

D(2) dopamine receptor [2] = biological target: T1, D(2) dopamine receptor (Rattus norvegicus, UniProt P61169); test: Binding affinity against Dopamine receptor D2 using [3H]spiperone as radioligand
T1 sequence (P61169 whole entry): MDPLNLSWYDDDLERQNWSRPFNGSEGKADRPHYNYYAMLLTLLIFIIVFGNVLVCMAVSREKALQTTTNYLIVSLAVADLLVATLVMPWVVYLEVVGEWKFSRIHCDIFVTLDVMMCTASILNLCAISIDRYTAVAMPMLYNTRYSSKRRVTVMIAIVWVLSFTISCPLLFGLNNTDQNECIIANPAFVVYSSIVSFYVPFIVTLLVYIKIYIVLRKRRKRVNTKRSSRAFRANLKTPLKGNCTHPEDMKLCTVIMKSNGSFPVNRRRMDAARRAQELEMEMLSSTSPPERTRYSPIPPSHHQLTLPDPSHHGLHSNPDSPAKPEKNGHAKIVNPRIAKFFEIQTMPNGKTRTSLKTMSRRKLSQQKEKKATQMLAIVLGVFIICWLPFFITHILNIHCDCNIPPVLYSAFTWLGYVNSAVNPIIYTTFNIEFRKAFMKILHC
How it was run: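 Rat striatal membranes (male Sprague-Dawley, 150–250 g), washed three times in 50 mM Tris-HCl pH 7.7. 0.2–0.4 nM [3H]spiperone with 100 mM NaCl and 3 mM MgCl2, about 2 mg tissue, 15 min at 37 °C. Nonspecific binding defined with 1 μM haloperidol. Bound ligand collected by filtration onto PEI-treated glass fiber filters and counted by scintillation. Competition curves fitted iteratively.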

Rattus norvegicus [3] = species on record: Rattus norvegicus; test: Effective dose required for DOPA accumulation (presynaptic dopaminergic effect) in rat; I is inactive; format: functional, organism-based
How it was run: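 Male Sprague-Dawley rats (200–300 g); drug in saline given sc. DOPA measured by HPLC with electrochemical detection in each brain area. Dose-response curves used four to six dose levels per substance and area.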

Rattus norvegicus [4] = test: post-synaptic dopaminergic effect was assessed by the increase in locomotor activity at 30 min time interval by 14 umol/kg dosage administration; format: functional
Rattus norvegicus [5] = test: post-synaptic dopaminergic effect was assessed by the increase in locomotor activity at 30 min time interval by 106 umol/kg dosage administration; format: functional
Rattus norvegicus [6] = test: post-synaptic dopaminergic effect was assessed by the increase in locomotor activity at 30 min time interval by 50 umol/kg dosage administration; format: functional
Rattus norvegicus [7] = test: post-synaptic dopaminergic effect was assessed by the increase in locomotor activity at 30 min time interval by 3.1 umol/kg dosage administration; format: functional
Rattus norvegicus [8] = test: post-synaptic dopaminergic effect was assessed by the increase in locomotor activity at 30 min time interval by 133 umol/kg dosage administration; format: functional
Rattus norvegicus [9] = test: post-synaptic dopaminergic effect was assessed by the increase in locomotor activity at 30 min time interval by 3.3 umol/kg dosage administration; format: functional
How it was run: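 Test substance dissolved in saline immediately before use, occasionally with a few drops of glacial acetic acid and/or moderate heating; dosing solutions at neutral pH. Locomotor activity is the behavioral read-out of postsynaptic dopamine receptor stimulation.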

[10] = biological target: D(2) dopamine receptor (Rattus norvegicus) (UniProt P61169); test: Tested in vivo for binding affinity against Dopamine receptor D2 using nonradiolabeled 5,6-di-n-Pr-ADTN; format: organism-based; set-up: concentration or dose not given beside the values
D(2) dopamine receptor (Rattus norvegicus), sequence (P61169 whole entry): as above

Rattus norvegicus [11] = test: post-synaptic dopaminergic effect was assessed by the increase in locomotor activity at 30 min time interval by 13 umol/kg dosage administration; format: functional
Rattus norvegicus [12] = test: post-synaptic dopaminergic effect was assessed by the increase in locomotor activity at 30 min time interval by 53 umol/kg dosage administration; format: functional
D(2) dopamine receptor [13] = biological target: T1, D(2) dopamine receptor; test: Compound was tested in vivo for binding affinity against D2 receptor using nonradiolabeled 5,6-di-n-Pr-ADTN; format: organism-based
Rattus norvegicus [14] = test: post-synaptic dopaminergic effect was assessed by the increase in locomotor activity at 30 min time interval by 100 umol/kg dosage administration; format: functional
[15] = system: Dopamine D2 receptor (Rattus norvegicus); test: Effective dose required for DOPA accumulation (presynaptic dopaminergic effect) in rat

Structure (SMILES) | IC50 [1] | IC50 (D(2) dopamine receptor [2]) | ED50 (Rattus norvegicus [3]) | further results
COc1ccc2c(c1)C1CCCN(CCc3ccccc3)C1CC2 (racemic) | 14 nM | 435 nM |  | 
CCCN1CCC[C@H]2c3cccc(O)c3CC[C@H]21 | 197 nM | > 100000 nM | inactive | 
Oc1cccc([C@H]2CCCN(CCc3ccccc3)C2)c1 | 8 nM | 1240 nM |  | Accumulated counts (Rattus norvegicus [4]): 26
Oc1ccc2c(c1)C1CCCNC1CC2 (racemic; 18) | 1940 nM | 895 nM |  | Accumulated counts (Rattus norvegicus [5]): 10
CCCN1CCC[C@@H]2c3cccc(O)c3CC[C@@H]21 (racemic) |  |  | inactive | 
COc1ccc2c(c1)C1CCCN(Cc3ccccc3)C1CC2 (racemic) |  | 5520 nM | inactive | Accumulated counts (Rattus norvegicus [6]): 21
CCCN1CCCC2c3cc(O)ccc3CCC21 (racemic; 32) [listing 1 of 2 here] |  |  | inactive | 
CCCN1CCC[C@H]2c3cccc(O)c3CC[C@@H]21 | 438 nM | 34 nM |  | Accumulated counts (Rattus norvegicus [7]): 78
CN1CCC[C@H](c2cccc(O)c2)C1 | 373 nM | 4120 nM |  | Accumulated counts (Rattus norvegicus [8]): 88
CCCN1CCCC2c3cc(O)ccc3CCC21 (racemic; 32) [listing 2 of 2 here] | 66 nM | 6700 nM |  | 
Oc1cccc2c1CC[C@@H]1NCCC[C@@H]21 | 3610 nM | 92 nM |  | 
CCCN1CCCC2c3ccc(O)cc3CCC21 (racemic; 30) | 40 nM | 13000 nM |  | 
CC(C)N1CCC[C@@H](c2cccc(O)c2)C1 | 208 nM | 355 nM |  | Accumulated counts (Rattus norvegicus [9]): 38
CCCN1CCC[C@H](c2cccc(O)c2)C1 |  |  |  | Control [10]: 84%; Accumulated counts (Rattus norvegicus [11]): 78
CCCCN1CCC[C@H](c2cccc(O)c2)C1 | 9 nM | 2670 nM |  | Control [10]: 74%; Accumulated counts (Rattus norvegicus [4]): 180
CCCCN1CCCC2c3cc(OC)ccc3CCC21 (racemic) | 5 nM | 3840 nM | inactive | Accumulated counts (Rattus norvegicus [6]): 135
CCCCN1CCCC2c3cc(O)ccc3CCC21 (racemic; 23) [listing 1 of 2 here] | 10 nM | 2990 nM |  | Accumulated counts (Rattus norvegicus [6]): 75
CCN1CCCC2c3cccc(O)c3CCC21 (racemic) | 236 nM | 102 nM |  | Control [10]: 54%; Accumulated counts (Rattus norvegicus [7]): 19
CC(C)N1CCC[C@H](c2cccc(O)c2)C1 | 247 nM | 12100 nM |  | Accumulated counts (Rattus norvegicus [12]): 49
CCCN1CCCC2c3cccc(O)c3CCC21 (racemic) |  |  |  | IC50 (D(2) dopamine receptor [13]): 63 nM; Accumulated counts (Rattus norvegicus [7]): 163
CN1CCCC2c3cccc(O)c3CCC21 (racemic) | 610 nM | 114 nM |  | Control [10]: 33%; Accumulated counts (Rattus norvegicus [14]): 40
CCCCN1CCCC2c3cc(O)ccc3CCC21 (racemic; 23) [listing 2 of 2 here] |  |  | inactive | 
CCCN1CCCC2c3c(O)cccc3CCC21 (racemic) | 1930 nM | 61800 nM | inactive | 
Oc1ccc2c(c1)C1CCCNC1CC2 (racemic; 31) |  |  | inactive | 
CCCN1CCCC2c3ccc(O)cc3CCC21 (racemic; 17) | 10 nM | 730 nM |  | 
CCCN1CCCC2c3cc(O)ccc3CCC21 (racemic; 21) |  |  |  | Control [10]: 68%; ED50 [15]: 0.008 µmol/kg
